For 11 molecules, AC35 and activity change, negative = inhibition results are on record in PubChem BioAssay AID624073 (Broad Institute, 2012).

Activity calls are given as the source filed them.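 Rule for the calls: active = fitted OD600 growth curve drops 35% below untreated wells at up to twice the top tested dose; inconclusive = flat curve with 30 to 70% drop, or poor fit; inactive = the rest, including rising growth signal.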

The test system of one assay is P. aeruginosa PAK growth with EDDHA, OD600, 28 h. As to the kind of experiment: iron-limited growth inhibition, wild-type PAK – whole organism, PAK strain, OD600, EDDHA, dry powder, set 3, dose response (AID 624073).
Settings: not given
The method in brief:
(§1)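 Also added: EDDHA 2 µM. Test system: Pseudomonas aeruginosa PAK wild-type strain, whole bacterial cells. Read-out: bacterial growth measured as OD600 absorbance. Buffer or medium: succinate M9 medium, pH 7.0. Incubation: 28 h exposure at 30 °C.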
As to `N#CC(c1ccc(Cl)cc1)c1cccc(Cl)n1` (stereo unspecified), the AC35 was 40.9 µM. Still for that read-out and setting: the figure for `N#CC(c1ccc(Cl)cc1)c1ncccc1Cl` (stereo unspecified) is 77.8 µM; for `N#CC(c1cccc(C(F)(F)F)n1)c1ccc(Cl)cc1F` (stereo unspecified) it is 13.7 µM. The same measure, in the same setting: the value for `N#CC(c1ccc(F)cc1)c1cccc(C(F)(F)F)n1` (stereo unspecified) was 15.4 µM; that for `CCCCC(c1ccc(Cl)cc1)c1nn[nH]n1` (stereo unspecified) was > 100 µM (inactive).

Take `N#CC(c1cccc(Cl)n1)c1ccc(Cl)cc1F` (stereo unspecified): the AC35 was 47.5 µM. Consider `N#CC(c1ccc(Cl)cc1)c1ccc(Cl)cn1` (stereo unspecified), for which the AC35 was 87.7 µM. Regarding `N#CC(c1ccc(Cl)cc1)c1cccc(C(F)(F)F)n1` (stereo unspecified), the AC35 was 12.8 µM.

Tested on in a further assay: not listed separately
The description is as above. As to conditions: P. aeruginosa PAK growth with EDDHA, OD600, 28 h; at 100 µM (top of the series). The method in brief:
as §1
Regarding `COCCC(C#N)c1ccc(F)cc1` (stereo unspecified), the activity change, negative = inhibition was 1.49% (inactive). Still for that read-out and setting: the value for `CCCCC(C#N)c1ccc(F)cn1` (stereo unspecified) was -13.8% (inactive). Regarding `COCCNC(C#N)c1ccc(Cl)cc1` (stereo unspecified), the activity change, negative = inhibition was -2.37% (inactive).
